From ChEMBL document CHEMBL1144439, “A novel class of in vivo active anticancer agents: achiral seco-amino- and seco-hydroxycyclopropylbenz[e]indolone (seco-CBI) analogues of the duocarmycins and CC-1065” (J Med Chem, 2005)
Values belong to the compound of their own block, whether it stands above or below them.

Key:
[1] = The concentration required for inhibiting the growth of the murine B16-F0 melanoma cells by 50%; assay type: functional; settings: Mus musculus, B16F0
In short: (§1)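 MTT growth inhibition in murine lines grown in DMEM with 10% FBS, HEPES, glutamine, pen/strep at 37 °C, 5% CO2. Seeded 80 000 cells/well, continuous drug exposure (DMSO stock diluted in DMEM) for 72 h, quadruplicate wells per concentration. MTT added for 4 h, formazan dissolved in acid 2-propanol, read at 570 nm (reference 630 nm). IC50 extrapolated from averaged absorbance curves.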

K562 = assay: The concentration required for inhibiting the growth of the human K562 chronic myeloid leukemia cells by 50%; assay type: functional, cell-based
In short: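 Drug exposure was […] in the dark, then cells were washed and plated at 10⁴ cells/well, eight wells per sample, and incubated 4 days. MTT was added for 5 h, formazan dissolved in DMSO and read at 550 nm.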

L1210 = assay: The concentration required for inhibiting the growth of the murine L1210 leukemia cells by 50%; assay type: functional, cell-based; settings: Mus musculus; in short: as §1
P815 = assay: The concentration required for inhibiting the growth of the murine P815 mastocytoma cells by 50%; assay type: functional, cell-based; settings: Mus musculus
In short: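 P815 cells grown in DMEM with 10% FBS, HEPES, glutamine and pen/strep, seeded at 80 000 cells/well. Drug in DMSO/DMEM was added to final concentrations from 1.0 × 10^-12 to 1.0 × 10^-4 M, continuous for 72 h at 37 °C, 5% CO2, in quadruplicate. MTT was added for 4 h and solubilised in acid 2-propanol, read at 570/630 nm. IC50 was extrapolated from mean absorbance curves.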

Structure (SMILES): COC(=O)c1[nH]c2c(O)cc(NC(=O)c3cc4cc(OC)c(OC)c(OC)c4[nH]3)c(CCCl)c2c1C(=O)OC
IC50 [1]: 6.8 µM
IC50 (K562): 0.25 µM
IC50 (L1210): 4.2 µM
IC50 (P815): 5.4 µM

Structure (SMILES): COc1cc2cc(C(=O)N3CC(CCl)c4c3cc(O)c3ccccc43)[nH]c2c(OC)c1OC (stereo unspecified)
IC50 [1]: 0.078 µM
IC50 (K562): 0.028 µM
IC50 (L1210): 0.0084 µM

IC50 (L1210): 0.087 µM
Structure (SMILES): Nc1cc(NC(=O)c2cc3cc(NC(=O)c4cc5ccccc5o4)ccc3[nH]2)c(CCCl)c2ccccc12
IC50 [1]: 0.043 µM

IC50 (L1210): 0.39 µM
Structure (SMILES): COc1ccc2[nH]c(C(=O)Nc3cc(N)c4ccccc4c3CCCl)cc2c1
IC50 [1]: 0.26 µM

IC50 (K562): 1.43 µM
Structure (SMILES): COc1cc2cc(C(=O)NC3=C(CCCl)CCC(O)=C3)[nH]c2c(OC)c1OC

Structure (SMILES): COc1cc2cc(C(=O)Nc3cc(O)c4ccccc4c3CCCl)[nH]c2c(OC)c1OC
IC50 [1]: 0.027 µM
IC50 (K562): 0.15 µM
IC50 (L1210): 0.055 µM
IC50 (P815): 0.025 µM
